The results in this text go back to ChEMBL document CHEMBL1122395, “Tetracyclic chromophoric analogues of actinomycin D: synthesis, structure elucidation and interconvertibility from one form to another, antitumor activity, and structure-activity relationships” (1983).

Converted amounts (≈) assume the structure as drawn.

The species named for assay [1] is Mus musculus. As to the kind of experiment: Male CDF1 hybrid treated mice out of seven which survived over 60 days after the treatment. The assay is classed as functional. In short, it runs like this:
(§1)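 Male CDF1 mice, seven per group, given 10^6 P388 cells ip on day 0. Drugs were given ip in 10% Me2SO-saline on days 1, 5 and 9, with solutions kept at 0-4 °C, protected from light and checked for homogeneity by HPLC. A range of doses was run and the optimal nontoxic dose reported. Read-outs were median survival time, percent increase in life span, and cures (over-60-day survivors, average of two experiments).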

Assay [2] deals with P388. As to the kind of experiment: Percent increase in life span observed in P-388 cells infected male CDF1 hybrid mice after intraperitoneal administration at 600 ug/kg optimal dose. The assay is classed as functional, Mus musculus. Summed up: as §1
Assay [3] relates to P388. In words: Median survival time observed in P-388 cells infected male CDF1 hybrid mice after intraperitoneal administration at 600 ug/kg optimal dose. The assay is classed as functional, Mus musculus. Summed up: as §1
In assay [4] the test system is CCRF-CEM. In words: Growth inhibitory activity against human lymphoblastic leukemia cells(CCRF-CEM). To be noted: read-out: ID50 (the source's name). The assay is classed as functional. Summed up: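 Log-phase human lymphoblastic leukemia CCRF-CEM cells grown in suspension culture. Compounds dissolved in Me2SO, final growth medium contained 5% Me2SO. Test solutions kept at 0-4 °C, protected from light, homogeneity checked by HPLC before testing. ID50 reported in ng/mL.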

Assay [5] has as its system P388. In words: Percent increase in life span observed in P-388 cells infected male CDF1 hybrid mice after intraperitoneal administration at 1200 ug/kg optimal dose. In kind it is functional, Mus musculus. Summed up:
as §1

For assay [6], the system named is P388. As to the kind of experiment: Median survival time observed in P-388 cells infected male CDF1 hybrid mice after intraperitoneal administration at 1200 ug/kg optimal dose. The assay is classed as functional, Mus musculus. In short, it runs like this: as §1

As a reminder, the ILS is the gain in survival time of treated over control animals, in per cent. A higher ILS goes with much gain in survival. In the case of `Cc1ccc(C(=O)N[C@@H]2C(=O)N[C@H](C(C)C)C(=O)N3CCC[C@H]3C(=O)N(C)CC(=O)N(C)[C@@H](C(C)C)C(=O)O[C@@H]2C)c2c1Oc1c(c(C(=O)N[C@@H]3C(=O)N[C@H](C(C)C)C(=O)N4CCC[C@H]4C(=O)N(C)CC(=O)N(C)[C@@H](C(C)C)C(=O)O[C@@H]3C)c3nc(-c4ccccc4)c(=O)oc3c1C)N2`, the Cures in assay [1] amounted to 2. The compound also had an increase in life span (ILS) in assay [2] of 309%. Besides, the MST in assay [3] stood at 45 days. The IC50 in assay [4] amounted to 0.44 µg/mL (≈ 0.321 µM).

As for `Cc1ccc(C(=O)N[C@@H]2C(=O)N[C@H](C(C)C)C(=O)N3CCC[C@H]3C(=O)N(C)CC(=O)N(C)[C@@H](C(C)C)C(=O)O[C@@H]2C)c2c1Oc1c(c(C(=O)N[C@@H]3C(=O)N[C@H](C(C)C)C(=O)N4CCC[C@H]4C(=O)N(C)CC(=O)N(C)[C@@H](C(C)C)C(=O)O[C@@H]3C)c3nc(-c4ccc(Cl)cc4)c(=O)oc3c1C)N2`, in assay [1], the Cures came out at 0. For the same compound, the increase in lifespan (ILS) in assay [2] amounted to 164%. Besides, the MST in assay [3] was 29 days. In addition, the IC50 in assay [4] amounted to 1.6 µg/mL (≈ 1.14 µM).

`CCCCCCc1nc2c(C(=O)N[C@@H]3C(=O)N[C@H](C(C)C)C(=O)N4CCC[C@H]4C(=O)N(C)CC(=O)N(C)[C@@H](C(C)C)C(=O)O[C@@H]3C)c3c(c(C)c2oc1=O)Oc1c(C)ccc(C(=O)N[C@@H]2C(=O)N[C@H](C(C)C)C(=O)N4CCC[C@H]4C(=O)N(C)CC(=O)N(C)[C@@H](C(C)C)C(=O)O[C@@H]2C)c1N3`: the Cures in assay [1] is reported as 0. For the same compound, in assay [4], the IC50 worked out at 2.08 µg/mL (≈ 1.51 µM). Further, in assay [5], the ILS is given as 127%. Further, the MST in assay [6] was 25 days.

Take `Cc1ccc(C(=O)N[C@@H]2C(=O)N[C@H](C(C)C)C(=O)N3CCC[C@H]3C(=O)N(C)CC(=O)N(C)[C@@H](C(C)C)C(=O)O[C@@H]2C)c2c1Oc1c(c(C(=O)N[C@@H]3C(=O)N[C@H](C(C)C)C(=O)N4CCC[C@H]4C(=O)N(C)CC(=O)N(C)[C@@H](C(C)C)C(=O)O[C@@H]3C)c3nc(-c4ccc(Cl)cc4Cl)c(=O)oc3c1C)N2`: the Cures in assay [1] came to 0. The IC50 in assay [4] came out at 3.2 µg/mL (≈ 2.22 µM). In assay [5], this compound showed an ILS of 155%. For the same compound, in assay [6], the MST is 28 days.

In assay [1], `Cc1ccc(C(=O)N[C@@H]2C(=O)N[C@H](C(C)C)C(=O)N3CCC[C@H]3C(=O)N(C)CC(=O)N(C)[C@@H](C(C)C)C(=O)O[C@@H]2C)c2c1Oc1c(c(C(=O)N[C@@H]3C(=O)N[C@H](C(C)C)C(=O)N4CCC[C@H]4C(=O)N(C)CC(=O)N(C)[C@@H](C(C)C)C(=O)O[C@@H]3C)c3nc(-c4ccc5ccccc5c4)c(=O)oc3c1C)N2` registered a Cures of 0. For the same compound, in assay [4], the IC50 was 1 µg/mL (≈ 0.703 µM). Further, in assay [5], the increase in life span (ILS) is reported as 136%. The same compound registered an MST in assay [6] of 26 days.

Take `Cc1nc2c(C(=O)N[C@@H]3C(=O)N[C@H](C(C)C)C(=O)N4CCC[C@H]4C(=O)N(C)CC(=O)N(C)[C@@H](C(C)C)C(=O)O[C@@H]3C)c3c(c(C)c2o1)Oc1c(C)ccc(C(=O)N[C@@H]2C(=O)N[C@H](C(C)C)C(=O)N4CCC[C@H]4C(=O)N(C)CC(=O)N(C)[C@@H](C(C)C)C(=O)O[C@@H]2C)c1N3`: in assay [1], the Cures was found to be 0. For the same compound, in assay [4], the IC50 stood at 2.9 µg/mL (≈ 2.26 µM). Further, the increase in lifespan (ILS) in assay [5] amounted to 91%. Besides, the MST in assay [6] was 21 days.

Regarding `Cc1ccc(C(=O)N[C@@H]2C(=O)N[C@H](C(C)C)C(=O)N3CCC[C@H]3C(=O)N(C)CC(=O)N(C)[C@@H](C(C)C)C(=O)O[C@@H]2C)c2c1Oc1c(c(C(=O)N[C@@H]3C(=O)N[C@H](C(C)C)C(=O)N4CCC[C@H]4C(=O)N(C)CC(=O)N(C)[C@@H](C(C)C)C(=O)O[C@@H]3C)c3nc(-c4ccccc4Cl)c(=O)oc3c1C)N2`, in assay [1], the Cures amounted to 1. The IC50 in assay [4] is 1.8 µg/mL (≈ 1.28 µM). The ILS in assay [5] amounted to 172%. This compound came in with an MST in assay [6] of 30 days.

With `Cc1ccc(C(=O)N[C@@H]2C(=O)N[C@H](C(C)C)C(=O)N3CCC[C@H]3C(=O)N(C)CC(=O)N(C)[C@@H](C(C)C)C(=O)O[C@@H]2C)c2c1Oc1c(c(C(=O)N[C@@H]3C(=O)N[C@H](C(C)C)C(=O)N4CCC[C@H]4C(=O)N(C)CC(=O)N(C)[C@@H](C(C)C)C(=O)O[C@@H]3C)c3nc(-c4cccc(Cl)c4)c(=O)oc3c1C)N2`, in assay [1], the Cures is recorded as 0. Moreover, the ILS in assay [2] is 164%. In addition, the MST in assay [3] came to 29 days. The IC50 in assay [4] was 1.6 µg/mL (≈ 1.14 µM).
